Reference: publication PMC7017397 (ACS Omega, 2020)

Tests used:
[1] = Plasma pharmacokinetics after a single 1 mg/kg dose; assay type: in vivo, C57BL/6J mice
Procedure, shortened: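 Male C57BL/6J mice (10–12 weeks; n = 4 per time point) under i.p. zolazepam 50 mg/kg plus xylazine 12 mg/kg received 1 mg/kg in 5% dextrose (37 °C) by tail-vein i.v., s.c., i.p. or gavage. Terminal cardiac-puncture blood was taken into EDTA at 2.5–90 min. Plasma was spiked with internal standard, acetonitrile-deproteinized and measured by LC–MS/MS. Mean levels were fitted two-compartmentally, with AUC by linear trapezoidal rule.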

[2] = Spinal cord pharmacokinetics after a single 1 mg/kg dose; assay type: in vivo, C57BL/6J mice; details: for Cmax / MRT last / Tmax / k el: C57BL/6J, mouse, 1 mg/kg; for spinal cord drug targeting efficiency: from zero-infinity predicted AUC values
Procedure, shortened: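 Anaesthetized (zolazepam/xylazine i.p.) male C57BL/6J mice, n = 4 per time point, were dosed 1 mg/kg by i.v., s.c., i.p. or gavage. At 2.5–90 min, after cardiac blood sampling, they were transcardially perfused with saline. Brain and spinal cord were homogenized in equal weight-volume water, spiked with internal standard, deproteinized 1:3 with cold acetonitrile and quantified by LC–MS/MS. Per-time-point means were fitted with a two-compartment model.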

[3] = spinal cord, i.p. 1 mg/kg single dose
[4] = spinal cord, i.v. 1 mg/kg single dose
[5] = spinal cord, p.o. 1 mg/kg single dose
[6] = spinal cord, s.c. 1 mg/kg single dose

CC(=O)N[C@@H](Cc1ccccc1)C(=O)N[C@H]1CCCNC(=O)[C@H](CCCNC(=N)N)NC(=O)[C@H](Cc2c[nH]c3ccccc23)NC(=O)[C@@H](CC2CCCCC2)NC(=O)[C@@H]2CCCN2C1=O [PMX53, Ac-Phe-[Orn-Pro-dCha-Trp-Arg]]
CLD2_F (apparent total clearance of the drug from plasma after administration) ([1]; i.v. 1 mg/kg single dose): 84.57 µL/min | CL_F (apparent total body clearance of the drug from plasma) ([1]; i.v. 1 mg/kg single dose): 199.16 µL/min | K12 (distribution rate constant) ([1]; i.v. 1 mg/kg single dose): 2.95 h⁻¹ | K21 (redistribution rate constant) ([1]; i.v. 1 mg/kg single dose): 4.85 h⁻¹ | V1_F (apparent volume of central compartment) ([1]; i.v. 1 mg/kg single dose): 1.72 mL | V2_F (apparent volume of peripheral compartment) ([1]; i.v. 1 mg/kg single dose): 1.05 mL | Alpha (hybrid first-order rate constant, distribution phase) ([1]; p.o. 1 mg/kg single dose): 0.04 min⁻¹ | Beta (hybrid first-order rate constant, elimination phase) ([1]; p.o. 1 mg/kg single dose): 0.04 min⁻¹ | CLD2_F (apparent total clearance of the drug from plasma after administration) ([1]; p.o. 1 mg/kg single dose): <0.01 µL/min | CL_F (apparent total body clearance of the drug from plasma) ([1]; p.o. 1 mg/kg single dose): 2.01 µL/min | K01 (absorption rate constant) ([1]; p.o. 1 mg/kg single dose): 2.92 h⁻¹ | K12 (distribution rate constant) ([1]; p.o. 1 mg/kg single dose): <0.001 h⁻¹ | K21 (redistribution rate constant) ([1]; p.o. 1 mg/kg single dose): 2.58 h⁻¹ | V1_F (apparent volume of central compartment) ([1]; p.o. 1 mg/kg single dose): 0.05 mL | V2_F (apparent volume of peripheral compartment) ([1]; p.o. 1 mg/kg single dose): <0.01 mL | Alpha (hybrid first-order rate constant, distribution phase) ([1]; s.c. 1 mg/kg single dose): 0.04 min⁻¹ | Beta (hybrid first-order rate constant, elimination phase) ([1]; s.c. 1 mg/kg single dose): 0.04 min⁻¹ | CLD2_F (apparent total clearance of the drug from plasma after administration) ([1]; s.c. 1 mg/kg single dose): <0.01 µL/min | CL_F (apparent total body clearance of the drug from plasma) ([1]; s.c. 1 mg/kg single dose): 0.11 µL/min | K01 (absorption rate constant) ([1]; s.c. 1 mg/kg single dose): 2.28 h⁻¹ | K12 (distribution rate constant) ([1]; s.c. 1 mg/kg single dose): <0.001 h⁻¹ | K21 (redistribution rate constant) ([1]; s.c. 1 mg/kg single dose): 2.14 h⁻¹ | V1_F (apparent volume of central compartment) ([1]; s.c. 1 mg/kg single dose): <0.01 mL | V2_F (apparent volume of peripheral compartment) ([1]; s.c. 1 mg/kg single dose): <0.01 mL | Cmax ([2]; spinal cord, ip): 71.3 ng/g | MRT last ([2]; spinal cord, ip): 37.2 min | Tmax ([2]; spinal cord, ip): 11.9 min | k el ([2]; spinal cord, ip): 0.000242 s⁻¹ | Cmax ([2]; spinal cord, iv): 130 ng/g | MRT last ([2]; spinal cord, iv): 41.4 min | k el ([2]; spinal cord, iv): 0.000111 s⁻¹ | Cmax ([2]; spinal cord, po): 75.9 ng/g | MRT last ([2]; spinal cord, po): 40.8 min | Tmax ([2]; spinal cord, po): 14.9 min | k el ([2]; spinal cord, po): 0.000122 s⁻¹ | Cmax ([2]; spinal cord, sc): 96.6 ng/g | MRT last ([2]; spinal cord, sc): 38.4 min | Tmax ([2]; spinal cord, sc): 23.1 min | k el ([2]; spinal cord, sc): 0.000519 s⁻¹ | spinal cord drug targeting efficiency ([2]; i.p. 1 mg/kg): 0.63 | spinal cord drug targeting efficiency ([2]; p.o. 1 mg/kg): 4.42 | spinal cord drug targeting efficiency ([2]; s.c. 1 mg/kg): 0.77 | Alpha (hybrid first-order rate constant, distribution phase) [2, 3]: 0.87 h⁻¹ | Beta (hybrid first-order rate constant, elimination phase) [2, 3]: 0.19 h⁻¹ | CLD2_F (apparent total clearance of the drug after administration) [2, 3]: 0.01 ng/(min ng/g) | CL_F (apparent total body clearance of the drug) [2, 3]: 5.15 ng/(min ng/g) | K01 (absorption rate constant) [2, 3]: 15.39 h⁻¹ | K12 (distribution rate constant) [2, 3]: <0.01 h⁻¹ | K21 (redistribution rate constant) [2, 3]: 0.19 h⁻¹ | V1_F (apparent volume of central compartment) [2, 3]: 0.35 μg/(ng/g) | V2_F (apparent volume of peripheral compartment) [2, 3]: <0.01 μg/(ng/g) | Alpha (hybrid first-order rate constant, distribution phase) [2, 4]: 26.36 h⁻¹ | Beta (hybrid first-order rate constant, elimination phase) [2, 4]: 0.27 h⁻¹ | CLD2_F (apparent total clearance of the drug after administration) [2, 4]: 30.58 ng/(min ng/g) | CL_F (apparent total body clearance of the drug) [2, 4]: 1.52 ng/(min ng/g) | K12 (distribution rate constant) [2, 4]: 7.94 h⁻¹ | K21 (redistribution rate constant) [2, 4]: 18.30 h⁻¹ | V1_F (apparent volume of central compartment) [2, 4]: 0.23 μg/(ng/g) | V2_F (apparent volume of peripheral compartment) [2, 4]: 0.10 μg/(ng/g) | Vss (apparent volume of distribution at a steady state) [2, 4]: 0.33 μg/(ng/g) | Alpha (hybrid first-order rate constant, distribution phase) [2, 5]: 1.69 h⁻¹ | Beta (hybrid first-order rate constant, elimination phase) [2, 5]: 0.26 h⁻¹ | CLD2_F (apparent total clearance of the drug after administration) [2, 5]: 2.71 ng/(min ng/g) | CL_F (apparent total body clearance of the drug) [2, 5]: 2.33 ng/(min ng/g) | K01 (absorption rate constant) [2, 5]: 11.20 h⁻¹ | K12 (distribution rate constant) [2, 5]: 0.51 h⁻¹ | K21 (redistribution rate constant) [2, 5]: 1.00 h⁻¹ | V1_F (apparent volume of central compartment) [2, 5]: 0.32 μg/(ng/g) | V2_F (apparent volume of peripheral compartment) [2, 5]: 0.16 μg/(ng/g) | Alpha (hybrid first-order rate constant, distribution phase) [2, 6]: 2.66 h⁻¹ | Beta (hybrid first-order rate constant, elimination phase) [2, 6]: 0.22 h⁻¹ | CLD2_F (apparent total clearance of the drug after administration) [2, 6]: 1.36 ng/(min ng/g) | CL_F (apparent total body clearance of the drug) [2, 6]: 3.68 ng/(min ng/g) | K01 (absorption rate constant) [2, 6]: 2.70 h⁻¹ | K12 (distribution rate constant) [2, 6]: 0.69 h⁻¹ | K21 (redistribution rate constant) [2, 6]: 0.32 h⁻¹ | V1_F (apparent volume of central compartment) [2, 6]: 0.12 μg/(ng/g) | V2_F (apparent volume of peripheral compartment) [2, 6]: 0.26 μg/(ng/g)
